Experimental data taken from ChEMBL document CHEMBL3232791, “Synthesis and antibacterial evaluation of amino acid-antibiotic conjugates” (2014).

Experiments:
Assay type in all cases: functional
Bacillus subtilis [1] = test: Antibacterial activity against Bacillus subtilis 168 assessed as growth inhibition at 0.1 ug/ml after 16 hrs by spectrophotometric analysis; conditions: subsp. subtilis str. 168, 16 h, read-out: GI
Method in brief: (§1)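 Growth inhibition read as OD600 on 300 µL culture samples, with untreated control cultures taken as maximum growth. Percent inhibition = (OD600 control − OD600 treated) × 100 / OD600 control. Parent antibiotics and their conjugates were run in parallel at three concentrations per compound, in biological duplicate.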

Pseudomonas aeruginosa [2] = test: Antibacterial activity against Pseudomonas aeruginosa PAO1 assessed as growth inhibition at 10 ug/ml after 16 hrs by spectrophotometric analysis; conditions: PAO1, 16 h, read-out: GI; method in brief: as §1
Bacillus subtilis [3] = test: Antibacterial activity against Bacillus subtilis 168 assessed as growth inhibition at 0.2 ug/ml after 16 hrs by spectrophotometric analysis; conditions: subsp. subtilis str. 168, 16 h, read-out: GI; method in brief: as §1
Bacillus subtilis [4] = test: Antibacterial activity against Bacillus subtilis 168 assessed as growth inhibition at 0.4 ug/ml after 16 hrs by spectrophotometric analysis; conditions: subsp. subtilis str. 168, 16 h, read-out: GI; method in brief: as §1
Staphylococcus aureus [5] = test: Antibacterial activity against Staphylococcus aureus RN4220 assessed as growth inhibition at 4 ug/ml after 16 hrs by spectrophotometric analysis; conditions: RN4220, 16 h, read-out: GI; method in brief: as §1
Pseudomonas aeruginosa [6] = test: Antibacterial activity against Pseudomonas aeruginosa PAO1 assessed as growth inhibition at 20 ug/ml after 16 hrs by spectrophotometric analysis; conditions: PAO1, 16 h, read-out: GI; method in brief: as §1
Escherichia coli [7] = test: Antibacterial activity against Escherichia coli DH5alpha assessed as growth inhibition at 0.125 ug/ml after 16 hrs by spectrophotometric method; conditions: DH5[alpha], read-out: GI; method in brief: as §1
Staphylococcus aureus [8] = test: Antibacterial activity against Staphylococcus aureus RN4220 assessed as growth inhibition at 8 ug/ml after 16 hrs by spectrophotometric analysis; conditions: RN4220, 16 h, read-out: GI; method in brief: as §1
Escherichia coli [9] = test: Antibacterial activity against Escherichia coli DH5alpha assessed as growth inhibition at 0.5 ug/ml after 16 hrs by spectrophotometric method; conditions: DH5[alpha], read-out: GI; method in brief: as §1
Pseudomonas aeruginosa [10] = test: Antibacterial activity against Pseudomonas aeruginosa PAO1 assessed as growth inhibition at 40 ug/ml after 16 hrs by spectrophotometric analysis; conditions: PAO1, 16 h, read-out: GI; method in brief: as §1
Escherichia coli [11] = test: Antibacterial activity against Escherichia coli DH5alpha assessed as growth inhibition at 0.0635 ug/ml after 16 hrs by spectrophotometric method; conditions: DH5[alpha], read-out: GI; method in brief: as §1
Staphylococcus aureus [12] = test: Antibacterial activity against Staphylococcus aureus RN4220 assessed as growth inhibition at 2 ug/ml after 16 hrs by spectrophotometric analysis; conditions: RN4220, 16 h, read-out: GI; method in brief: as §1
Staphylococcus aureus [13] = test: Antibacterial activity against Staphylococcus aureus RN4220 assessed as growth inhibition at 30 ug/ml after 16 hrs by spectrophotometric analysis; conditions: RN4220, 16 h, read-out: GI; method in brief: as §1
Escherichia coli [14] = test: Antibacterial activity against Escherichia coli DH5alpha assessed as growth inhibition at 3 ug/ml after 16 hrs by spectrophotometric method; conditions: DH5[alpha], read-out: GI; method in brief: as §1
Escherichia coli [15] = test: Antibacterial activity against Escherichia coli DH5alpha assessed as growth inhibition at 1.5 ug/ml after 16 hrs by spectrophotometric method; conditions: DH5[alpha], read-out: GI; method in brief: as §1
Bacillus subtilis [16] = test: Antibacterial activity against Bacillus subtilis 168 assessed as growth inhibition at 5 ug/ml after 16 hrs by spectrophotometric analysis; conditions: subsp. subtilis str. 168, 16 h, read-out: GI; method in brief: as §1
Bacillus subtilis [17] = test: Antibacterial activity against Bacillus subtilis 168 assessed as growth inhibition at 10 ug/ml after 16 hrs by spectrophotometric analysis; conditions: subsp. subtilis str. 168, 16 h, read-out: GI; method in brief: as §1
Escherichia coli [18] = test: Antibacterial activity against Escherichia coli DH5alpha assessed as growth inhibition at 0.75 ug/ml after 16 hrs by spectrophotometric method; conditions: DH5[alpha], read-out: GI; method in brief: as §1
Bacillus subtilis [19] = test: Antibacterial activity against Bacillus subtilis 168 assessed as growth inhibition at 20 ug/ml after 16 hrs by spectrophotometric analysis; conditions: subsp. subtilis str. 168, 16 h, read-out: GI; method in brief: as §1
Staphylococcus aureus [20] = test: Antibacterial activity against Staphylococcus aureus RN4220 assessed as growth inhibition at 15 ug/ml after 16 hrs by spectrophotometric analysis; conditions: RN4220, 16 h, read-out: GI; method in brief: as §1
Staphylococcus aureus [21] = test: Antibacterial activity against Staphylococcus aureus RN4220 assessed as growth inhibition at 60 ug/ml after 16 hrs by spectrophotometric analysis; conditions: RN4220, 16 h, read-out: GI; method in brief: as §1
Escherichia coli [22] = test: Antibacterial activity against Escherichia coli DH5alpha assessed as growth inhibition at 50 ug/ml after 16 hrs by spectrophotometric method; conditions: DH5[alpha], read-out: GI; method in brief: as §1
Escherichia coli [23] = test: Antibacterial activity against Escherichia coli DH5alpha assessed as growth inhibition at 40 ug/ml after 16 hrs by spectrophotometric method; conditions: DH5[alpha], read-out: GI; method in brief: as §1
Staphylococcus aureus [24] = test: Antibacterial activity against Staphylococcus aureus RN4220 assessed as growth inhibition at 120 ug/ml after 16 hrs by spectrophotometric analysis; conditions: RN4220, 16 h, read-out: GI; method in brief: as §1
Staphylococcus aureus [25] = test: Antibacterial activity against Staphylococcus aureus RN4220 assessed as growth inhibition at 240 ug/ml after 16 hrs by spectrophotometric analysis; conditions: RN4220, 16 h, read-out: GI; method in brief: as §1
Escherichia coli [26] = test: Antibacterial activity against Escherichia coli DH5alpha assessed as growth inhibition at 75 ug/ml after 16 hrs by spectrophotometric method; conditions: DH5[alpha], read-out: GI; method in brief: as §1

| SMILES | inhibition of growth at 0.1 µg/mL (Bacillus subtilis [1]) [%] | inhibition of growth at 10 µg/mL (Pseudomonas aeruginosa [2]) [%] | inhibition of growth at 0.2 µg/mL (Bacillus subtilis [3]) [%] | inhibition of growth at 0.4 µg/mL (Bacillus subtilis [4]) [%] | inhibition of growth at 4 µg/mL (Staphylococcus aureus [5]) [%] | inhibition of growth at 20 µg/mL (Pseudomonas aeruginosa [6]) [%] | inhibition of growth at 0.125 µg/mL (Escherichia coli [7]) [%] | inhibition of growth at 8 µg/mL (Staphylococcus aureus [8]) [%] | inhibition of growth at 0.5 µg/mL (Escherichia coli [9]) [%] | inhibition of growth at 40 µg/mL (Pseudomonas aeruginosa [10]) [%] | inhibition of growth at 0.0635 µg/mL (Escherichia coli [11]) [%] | inhibition of growth at 2 µg/mL (Staphylococcus aureus [12]) [%] | inhibition of growth at 60 µg/mL (Staphylococcus aureus [21]) [%] | inhibition of growth at 50 µg/mL (Escherichia coli [22]) [%] | inhibition of growth at 40 µg/mL (Escherichia coli [23]) [%] | inhibition of growth at 120 µg/mL (Staphylococcus aureus [24]) [%] | inhibition of growth at 240 µg/mL (Staphylococcus aureus [25]) [%] | inhibition of growth at 75 µg/mL (Escherichia coli [26]) [%] | other results |
| --- | --- | --- | --- | --- | --- | --- | --- | --- | --- | --- | --- | --- | --- | --- | --- | --- | --- | --- | --- |
| O=C(NCC(=O)N1CCN(c2cc3c(cc2F)c(=O)c(C(=O)O)cn3C2CC2)CC1)OCc1ccccc1 | 18.5 | -14 | 16.2 | 94.2 | 50.3 | -1.56 | -2.17 | 70.8 | 2.25 | 45 | 1.86 | 45.7 |  |  |  |  |  |  |  |
| C[C@H](NC(=O)OCc1ccccc1)C(=O)N1CCN(c2cc3c(cc2F)c(=O)c(C(=O)O)cn3C2CC2)CC1 | 12.6 | -13.3 | 42.3 | 91.9 | 46.1 | -2.13 | -2.93 | 55.8 | -1.86 | 58.2 | -0.72 | 23.2 |  |  |  |  |  |  |  |
| O=C(NCCCC[C@H](NC(=O)OCc1ccccc1)C(=O)N1CCN(c2cc3c(cc2F)c(=O)c(C(=O)O)cn3C2CC2)CC1)OCc1ccccc1 | 9.59 | 87.1 | 12.7 | 40.4 | 51.6 | 89.7 | 4.12 | 62.9 | 38.9 | 84.2 | -0.2 | 39.3 |  |  |  |  |  |  |  |
| CCn1cc(C(=O)O)c(=O)c2cc(F)c(N3CCN(C(=O)[C@H](Cc4ccccc4)NC(=O)OCc4ccccc4)CC3)cc21 |  | -28 |  |  |  | -18.6 |  |  |  | 5.69 |  |  | 92.7 |  |  |  |  |  | inhibition of growth at 30 µg/mL (Staphylococcus aureus [13]): 89.6%; inhibition of growth at 3 µg/mL (Escherichia coli [14]): 0.54%; inhibition of growth at 1.5 µg/mL (Escherichia coli [15]): 3.79%; inhibition of growth at 5 µg/mL (Bacillus subtilis [16]): 49.1%; inhibition of growth at 10 µg/mL (Bacillus subtilis [17]): 61.1%; inhibition of growth at 0.75 µg/mL (Escherichia coli [18]): -0.95%; inhibition of growth at 20 µg/mL (Bacillus subtilis [19]): 90.1%; inhibition of growth at 15 µg/mL (Staphylococcus aureus [20]): 12% |
| C[C@H](NC(=O)OCc1ccccc1)C(=O)Nc1ccc(S(=O)(=O)Nc2ncccn2)cc1 |  |  |  |  |  |  |  |  |  |  |  |  | -9.96 | -0.61 | 2.13 | -9.38 | 1.07 | -0.65 |  |
| O=C(N[C@@H](Cc1ccccc1)C(=O)Nc1ccc(S(=O)(=O)Nc2ncccn2)cc1)OCc1ccccc1 |  |  |  |  |  |  |  |  |  |  |  |  | -8.23 | 0.05 | 0.39 | 18.2 | 29.1 | 3.46 |  |
| O=C(C[C@H](NC(=O)OCc1ccccc1)C(=O)Nc1ccc(S(=O)(=O)Nc2ncccn2)cc1)OCc1ccccc1 |  |  |  |  |  |  |  |  |  |  |  |  | -17.6 | 3.75 | 4.72 | -2.44 | 3.48 | 4.72 |  |
| O=C(O)c1cn(C2CC2)c2cc(N3CCNCC3)c(F)cc2c1=O [CIPROFLOXACIN] | 30.4 | 91.8 |  | 94.3 | 63.9 | 91 | 52.3 | 75.3 | 77 | 89.8 | 32.5 | 48.4 |  |  |  |  |  |  |  |
| CCn1cc(C(=O)O)c(=O)c2cc(F)c(N3CCNCC3)cc21 [NORFLOXACIN] |  | 81.1 |  |  |  | 90.5 |  |  |  | 89.1 |  |  | 81 |  |  |  |  |  | inhibition of growth at 30 µg/mL (Staphylococcus aureus [13]): 73.5%; inhibition of growth at 3 µg/mL (Escherichia coli [14]): 80.8%; inhibition of growth at 1.5 µg/mL (Escherichia coli [15]): 72.8%; inhibition of growth at 5 µg/mL (Bacillus subtilis [16]): 90.7%; inhibition of growth at 10 µg/mL (Bacillus subtilis [17]): 91.9%; inhibition of growth at 0.75 µg/mL (Escherichia coli [18]): 55.3%; inhibition of growth at 20 µg/mL (Bacillus subtilis [19]): 92.2%; inhibition of growth at 15 µg/mL (Staphylococcus aureus [20]): 63.9% |
| Nc1ccc(S(=O)(=O)Nc2ncccn2)cc1 [SULFADIAZINE] |  |  |  |  |  |  |  |  |  |  |  |  | -6.47 | 8.11 | 2.66 | 2.17 | 18.1 | 6.44 |  |
